This sample holds only a part of the variants without activity. Where only a bound is given, the exact number is not on record here.

Experimental findings from the RNAGym collection of RNA variant scans (doi:10.1126/science.aae0568) are described below.

The chains are these.
B1: tRNA (parent)
chain: GUUCCGUUGGCGUAAUGGUAACGCGUCUCCCUCCUAAGGAGAAGACUGCGGGUUCGAGUCCCGUACGGAACG

In the series the parent is B1. As to the kind of experiment: yeast fitness relative to wild type (ratio to wild type); higher = fitter; tRNA-Arg(CCU), competitive growth, 37 C, YPD. In a few lines:
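Genotype frequency changes were the basis for Darwinian fitness relative to wild type. The frequencies came from 100-nucleotide paired-end sequencing of gene amplicons from the start population and each end population of pooled yeast strains with tRNA-Arg(CCU) gene variants at the native locus. Competition ran in YPD at 37°C for 24 hours in six replicates, genotypes needed ≥ 100 starting reads, and estimates < 0.5 were set to 0.5.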
As for GUUCCGUUGGCGUAAUGGUAACGCGUCUCCCAGCUAAGGAGAAGACUGCGGGUUCGAGUACCGUACGGAACG, the yeast fitness was no more than 0.5.
On to GUUCCGUUGGCGUAAUGGUAACGCGUCUCCCCCCUAAGGAGAAGACUGCGGGUUCGAGUCGCGUACGGCACG, for which the yeast fitness was no more than 0.5.
To GUUCCGUUGGCGUAAUGGUAACGCGUCUCCCCCCUAAGGAGAAGACUGCGGGUUCGAGUCCCGUACGGCACG belongs 0.943; to GUUCCGUUGGCGUAAUGGUAACGCGUCUCCCCCCUAAGGAGAAGACUACGGGUUCGCGUCCCGUACGGAACG, no more than 0.5.
The figure for GUUCCGUUGGCGUAAUGGUAACGCGUCUCCUUCCUAAGGAGAAGACAGCGGGUUCGAGUCCCGUACGGAACG is 0.817.
Regarding GUUCCGUUGGCGUAAUGGUAACGCGUCUCCCACCUAAGGAGAAGACUGCGGGUUCGAGUCCCGUCCGGAACG, the yeast fitness is 0.887.
Consider GUUCCGUUGGCGUAAUGGUAACGCGUCUCCUUCCCAAGGGGAAGACUGCGGGUUCGAGUCCCGUUCGGAACG, for which the yeast fitness is no more than 0.5.
Consider GUUCCGUUGGCGUAAUGGUAACGCGUCUCCCCCCUAAGGUGAAGACUGCGGGUUGGAGUCCCGUACGGACCG, for which the yeast fitness was no more than 0.5.
For GUUCCGUUGGCGUAAUGGUAACGCGUCUCCCACCUAAGGAGAAGACUGCGGGUUCGAGUCGCGUAGGGAACG, the yeast fitness turned out to be 0.576.
As for GUUCCGUUGGCGUAAUGGUAACGCGUCUCCUUCCUAAGGAGAAGACUGCGGGUUCGAGACCCGUACGGAACG, the yeast fitness amounted to 0.771.
The figure for GUUCCGUUGGCGUAAUGGUAACGCGUCUCCCGCCUUAGGAGAAGACUGCGGGUUCGAGCCCCGUACGGAACG is no more than 0.5.
On to GUUCCGUUGGCGUAAUGGUAACGCGUCUCCCCCCUAAGGAGAAGAUUGCGGGUUCGAGUCCCGUACGGAACG, for which the yeast fitness came to 0.862.
In the case of GUUCCGUUGGCGUAAUGGUAACGCGUCUCCCACCUAAGGAGAAGACUGCGGGUCCGAGUCCCGUACGGAACG, the yeast fitness worked out at 0.629.
Take GUUCCGUUGGCGUAAUGGUAACGCGUCUCCCCCCUAAGGAGAAGACUGCGGAUUCGAGUCCCGUACGGAACG: the yeast fitness amounted to 0.76.
To GUUCCGUUGGCGUAAUGGUAACGCGUCUCCCACCUAAGGAGCAGACUGCGGGUUCGAGUCGCGUAGGGAACG belongs 0.554; to GUUCCGUUGGCGUAAUGGUAACGCGUCUCCCCCCUAAGGAGAAGACUGCGGGUUCGACUCCCGUACGGAACG, 0.884.
On to GUUCCGUUGGCGUAAUGGUAACGCGUCUCCCACCUAAGGAGAAGACUGCGGGUUCGAGUCCCGUACAGAACG, for which the yeast fitness came out at 0.766.
GUUCCGUUGGCGUAAUGGUAACGCGUCUCCCCCCUAAGGAGAAGACUGCGGGUUCGAGUGCCGUCCGGAACG: the yeast fitness came out at 0.501.
Take GUUCCGUUGGCGUAAUGGUAACGCGUCUCCCGCCUUAGGAGAAGACUGCGGGUUCGAGUCCCGUACGGAACG: the yeast fitness turned out to be 0.697.
The figure for GUUCCGUUGGCGUAAUGGUAACGCGUCUCCCCCCCAUGGAGAAGACUGCGGAUUCGAGUCCCGUAAGGAACG is 0.719; for GUUCCGUUGGCGUAAUGGUAACGCGUCUCCUUCCUAAGGAGAAGACUGCGGGCUCGAGUCCUGUACGGAACG it is no more than 0.5.
To GUUCCGUUGGCGUAAUGGUAACGCGUCUCCUUCCUAAGGAGAAGACUGCGGGGUCGAGUCCCGUACGGAACG belongs 0.644.
Take GUUCCGUUGGCGUAAUGGUAACGCGUCUCCCACCUAAGGAGAAGACUGGGGGUUUGAGUCCCGUACGGCACG: the yeast fitness stood at 0.546.
The figure for GUUCCGUUGGCGUAAUGGUAACGCGUCUCCCCCCUAAGGAGUAGACUCCGGGUUCGAGUCCCGUACGGAACG is 0.567; for GUUCCGUUGGCGUAAUGGUAACGCGUCUCCUUCCUAAGGAGAAGACUGCGGGUACGAGUCCGGUACGCAACG it is no more than 0.5; for GUUCCGUUGGCGUAAUGGUAACGCGUCUCCCACCUAAGGAGAAGACUGCGGGUUCGACUCCCGUACGGUACG it is 0.56.
To GUUCCGUUGGCGUAAUGGUAACGCGUCUCCCCCCUAAGGAGAAGAUUGCAGGUUCCAGUCCAGUAUGGAACG belongs no more than 0.5.
For the variant GUUCCGUUGGCGUAAUGGUAACGCGUCUCCUUCCUAAGGAGAAGACGGCGGGUUCGAGUCCCGUUCGGAACG, the yeast fitness is no more than 0.5.
To GUUCCGUUGGCGUAAUGGUAACGCGUCUCCCACCUAAGGAGAAGACUGUGGGUUCGAGUCCCGUACGAAACG belongs no more than 0.5; to GUUCCGUUGGCGUAAUGGUAACGCGUCUCCCACCUAAGGAGCAGACUGCGGGUUCGAGUCCCGUACGGAACG, 0.817; to GUUCCGUUGGCGUAAUGGUAACGCGUCUCCCCCUUAAGGAGAAGACUGCGGGAUCGAGUCCCGUACGCAACG, 0.537.
With GUUCCGUUGGCGUAAUGGUAACGCGUCUCCCACCUAAGGAGAAGACUGCGGGUUCGAGUCACGUUCGGAACG, the yeast fitness is no more than 0.5.
For GUUCCGUUGGCGUAAUGGUAACGCGUCUCCCCCCUAAGGAGAAGAGUGCGGGUUCGAGUCCUGUACGGAACG, the yeast fitness stood at 0.733.
Consider GUUCCGUUGGCGUAAUGGUAACGCGUCUCCCCCCUAAGGAGAAGACUGCGGGUUCGAGUCCCGUUCAGAACG, for which the yeast fitness stood at 0.646.
For the variant GUUCCGUUGGCGUAAUGGUAACGCGUCUCCCACCUAAGGAGAAGACUGCGGGUUCGAGUCCCGAACAGAACG, the yeast fitness was no more than 0.5.
The figure for GUUCCGUUGGCGUAAUGGUAACGCGUCUCCCCCCUAAGGAGAAGACUGCGGGUUCGAGUCCCGUACGAAACG is 0.921; for GUUCCGUUGGCGUAAUGGUAACGCGUCUCCCCCCUAAGGAGAAGACUGCGGGUUCGAGUCCCGUACGUAACG it is 0.877.
